Data published in ChEMBL document CHEMBL4480421 (Bioorg Med Chem, 2019).
≈ marks a conversion by molar mass, not a printed value.

Columns and labels:
[1] = Protein binding in human plasma; assay type: ADME, cell-free; conditions: read-out: PPB
[2] = test system: Vero; test: Cytotoxicity against African green monkey Vero cells after 72 hrs by MTS-PMS assay; assay type: cell-based; conditions: Chlorocebus sabaeus
[3] = biological target: Cytochrome P450 3A4 (Homo sapiens, UniProt P08684); test: Inhibition of CYP3A4 (unknown origin); assay type: ADME
[4] = Ratio of AUC in mouse to MIC90 of replicating Mycobacterium tuberculosis H37Rv after 4 days by Alamar blue assay
In short: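 Mouse plasma exposure (AUC_inf, µg*h/mL) divided by the MIC90 against replicating H37Rv from the aerobic MABA assay.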

[5] = test system: Mycobacterium tuberculosis; test: Antitubercular activity against non-replicating Mycobacterium tuberculosis H37Rv after 10 days by LORA; assay type: functional; conditions: 240 h
In short: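 MIC90 against M. tuberculosis H37Rv under non-replicating conditions (LORA). Tested at the Institute for Tuberculosis Research, University of Illinois at Chicago.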

[6] = test system: Mycobacterium tuberculosis; test: Antitubercular activity against replicating Mycobacterium tuberculosis H37Rv after 4 days by Alamar blue assay; assay type: functional; conditions: 96 h
In short: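 MIC90 against M. tuberculosis H37Rv under aerobic, replicating conditions (MABA). Tested at the Institute for Tuberculosis Research, University of Illinois at Chicago.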

Cytochrome P450 3A4, sequence (P08684 whole entry): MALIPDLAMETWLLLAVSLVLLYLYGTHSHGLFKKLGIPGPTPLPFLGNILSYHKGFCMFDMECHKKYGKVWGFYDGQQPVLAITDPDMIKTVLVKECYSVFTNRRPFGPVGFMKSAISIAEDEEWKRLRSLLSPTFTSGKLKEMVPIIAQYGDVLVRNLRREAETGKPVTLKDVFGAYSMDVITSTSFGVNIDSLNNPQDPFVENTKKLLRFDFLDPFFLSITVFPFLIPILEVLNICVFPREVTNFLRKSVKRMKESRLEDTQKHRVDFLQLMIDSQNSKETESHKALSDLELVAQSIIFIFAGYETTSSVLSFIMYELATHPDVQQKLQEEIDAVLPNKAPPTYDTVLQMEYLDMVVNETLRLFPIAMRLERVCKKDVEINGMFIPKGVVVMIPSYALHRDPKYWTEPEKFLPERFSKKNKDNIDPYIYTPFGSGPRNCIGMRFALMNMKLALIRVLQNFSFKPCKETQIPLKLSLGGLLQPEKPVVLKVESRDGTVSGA

SMILES | fraction unbound [1] | IC50 [2] [µg/mL] | IC50 [3] [µM] | Ratio [4] | MIC90 [5] [µg/mL] | MIC90 [6] [µg/mL]
COc1cc(C(O)(CCN(C)C)C(c2cc3cc(Br)ccc3nc2OC)c2cccc(OC)c2F)c(OC)cn1 (racemic) | < 0.001 | > 10 | – | – | – | –
COc1nc2ccc(Br)cc2cc1C(c1cccc2c1OCO2)C(O)(CCN(C)C)c1cccnc1C (racemic) | < 0.001 | > 10 | > 10 | – | – | –
COc1nc2ccc(Br)cc2cc1C(c1cccc(C)c1)C(O)(CCN(C)C)c1cccnc1OC (racemic) | < 0.001 | > 10 | > 10 | 19.3 | – | –
COc1nc2ccc(Br)cc2cc1C(c1cccc(C)c1)C(O)(CCN(C)C)c1cccnc1C (racemic) | < 0.001 | > 10 | > 10 | – | – | –
COc1cnc(OC)c(C(O)(CCN(C)C)C(c2cc3cc(Br)ccc3nc2OC)c2cccc(OC)c2F)c1 (racemic) | < 0.001 | > 10 | – | – | – | –
COc1cccc(C(c2cc3cc(Br)ccc3nc2OC)C(O)(CCN(C)C)c2cc(C)cnc2C)c1OC (racemic) | < 0.001 | > 10 | – | 19.9 | – | –
COc1cccc(C(c2cc3cc(C#N)ccc3nc2OC)C(O)(CCN(C)C)c2cc(C)nc(C)c2)c1F (racemic) | < 0.001 | > 10 | > 10 | – | – | –
COc1cccc(C(c2cc3cc(Br)ccc3nc2OC)C(O)(CCN(C)C)c2ccc(C)nc2)c1F (racemic) | < 0.001 | > 10 | > 10 | – | – | –
COc1cccc(C(c2cc3cc(Br)ccc3nc2OC)C(O)(CCN(C)C)c2cccc(C)n2)c1F (racemic) | < 0.001 | > 10 | – | – | – | –
CCOc1cc(C(O)(CCN(C)C)C(c2cc3cc(Br)ccc3nc2OC)c2ccnc(OC)c2OC)cc(OC(C)C)n1 (racemic) | < 0.001 | > 10 | – | – | – | –
COc1cccc(C(c2cc3cc(Br)ccc3nc2OC)C(O)(CCN(C)C)c2cnc(C)cc2C)c1OC (racemic) | < 0.001 | – | – | 104 | – | –
COc1nc2ccc(Br)cc2cc1C(c1cccc2c1OCO2)C(O)(CCN(C)C)c1cccnc1OC (racemic) | < 0.001 | > 10 | > 10 | 5.73 | – | –
CCOc1cc(C(O)(CCN(C)C)C(c2cc(OC)nc(OC)c2)c2cc3cc(Br)ccc3nc2OC)cc(OC(C)C)n1 (racemic) | < 0.001 | > 10 | – | 1650 | – | –
COc1nc2ccc(Br)cc2cc1[C@@H](c1ccccc1)[C@@](O)(CCN(C)C)c1cccc2ccccc12 [BEDAQUILINE] | < 0.001 | > 10 | – | – | – | –
COc1cccc(C(O)(CCN(C)C)C(c2cc3cc(Br)ccc3nc2OC)c2cccc3c2OCO3)n1 (racemic) | < 0.001 | > 10 | – | 10.4 | – | –
COc1cccc(C(c2cc3cc(Br)ccc3nc2OC)C(O)(CCN(C)C)c2cc(C)nc(C)c2)c1OC (racemic) | – | – | – | – | 0.07 (≈ 0.118 µM) | 0.04 (≈ 0.0673 µM)
CCc1cc(C(O)(CCN(C)C)C(c2cc3cc(C#N)ccc3nc2OC)c2cccc(OC)c2F)cc(CC)n1 (racemic) | < 0.001 | > 10 | – | – | – | –
COc1cc(C(O)(CCN(C)C)C(c2cc3cc(Br)ccc3nc2OC)c2ccnc(OC)c2OC)cnc1OC (racemic) | < 0.001 | > 10 | – | 71.3 | – | –
CCc1cc(C(O)(CCN(C)C)C(c2cc3cc(Br)ccc3nc2OC)c2cccc(OC)c2F)cc(CC)n1 (racemic) | < 0.001 | > 10 | – | – | – | –
COc1nc2ccc(C#N)cc2cc1C(c1cccc(C)c1)C(O)(CCN(C)C)c1cccnc1OC (racemic) | < 0.001 | > 10 | > 10 | 2.25 | – | –
COc1cc(C(O)(CCN(C)C)C(c2cc3cc(Br)ccc3nc2OC)c2ccnc(OC)c2OC)c(OC)nc1OC (racemic) | < 0.001 | > 10 | – | – | – | –
COc1cccc(C(c2cc3cc(C#N)ccc3nc2OC)C(O)(CCN(C)C)c2cc(C)nc(C)c2)c1OC (racemic) | < 0.001 | > 10 | – | 6.17 | – | –
COc1nc2ccc(C#N)cc2cc1C(c1cccc(F)c1)C(O)(CCN(C)C)c1cncc(C)c1 (racemic) | < 0.001 | > 10 | – | – | – | –
